# Active and inactive are the calls of the source. No cut-off for these calls is given here.
# Columns and labels:
# [1] = Drug uptake in stomach of SCID mouse xenografted with human HT-29 cells at 0.37 MBq/mouse, iv measured at 24 hrs using 177Lu labelled compound by gamma counter analysis; format: ADME, organism-based; settings: in vivo
# Summary of the method: (§1)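 Female SCID mice (5 weeks old) received s.c. flank HT-29 cells (5 × 10^6 in Matrigel). At ~80 mm3, two weeks later, mice were randomized and given 10 μCi (0.37 MBq) of purified 177Lu conjugate i.v. by tail vein. Mice were killed at 4, 24 or 72 h. Tissues were weighed and gamma counted as %ID/g, mean ± SD, n = 5. Tumor-to-tissue ratios were calculated.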
# [2] = Drug uptake in SCID mouse xenografted with human HT-29 cells assessed as tumour retention at 0.37 MBq/mouse, iv measured at 24 hrs using 177Lu labelled compound by gamma counter analysis; format: ADME, organism-based; settings: in vivo
# Summary of the method: (§2)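 Female SCID mice bearing s.c. flank HT-29 xenografts (5 × 10^6 cells in Matrigel, ~80 mm3). Given 10 μCi (0.37 MBq) 177Lu conjugate i.v. by tail vein; groups sacrificed at 4, 24, 72 h. Tissues weighed and gamma-counted as %ID/g, excretion as %ID; n = 5, mean ± SD. Blocking arms: colchicine 1 mg/kg i.p. beforehand, or D-lysine 40 mg/kg co-injected.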
# [3] = Drug uptake in heart of SCID mouse xenografted with human HT-29 cells at 0.37 MBq/mouse, iv measured at 72 hrs using 177Lu labelled compound by gamma counter analysis; format: ADME, organism-based; settings: in vivo
# Summary of the method: (§3)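 Female SCID mice (5 weeks) bore s.c. flank xenografts of HT-29 cells (5 × 10^6 in Matrigel), used at about 80 mm3 (two weeks) and randomized. Each mouse received 10 μCi (0.37 MBq) of HPLC-purified 177Lu-conjugate via tail vein. Tissues were excised, weighed and gamma-counted, expressed as %ID/g; mean ± SD, n = 5.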
# [4] = Drug uptake in brain of SCID mouse xenografted with human HT-29 cells at 0.37 MBq/mouse, iv measured at 72 hrs using 177Lu labelled compound by gamma counter analysis; format: ADME, organism-based; settings: in vivo; summary of the method: as §3
# [5] = Drug uptake in blood of SCID mouse xenografted with human HT-29 cells at 0.37 MBq/mouse, iv measured at 4 hrs using 177Lu labelled compound by gamma counter analysis; format: ADME, organism-based; settings: in vivo; summary of the method: as §2
# [6] = Drug uptake in stomach of SCID mouse xenografted with human HT-29 cells at 0.37 MBq/mouse, iv measured at 4 hrs using 177Lu labelled compound by gamma counter analysis; format: ADME, organism-based; settings: in vivo; summary of the method: as §1
# [7] = Drug uptake in brain of SCID mouse xenografted with human HT-29 cells at 0.37 MBq/mouse, iv measured at 4 hrs using 177Lu labelled compound by gamma counter analysis; format: ADME, organism-based; settings: in vivo; summary of the method: as §3
# [8] = Drug uptake in muscle of SCID mouse xenografted with human HT-29 cells at 0.37 MBq/mouse, iv measured at 72 hrs using 177Lu labelled compound by gamma counter analysis; format: ADME, organism-based, Muscle tissue; settings: in vivo; summary of the method: as §3
# [9] = Drug uptake in kidney of SCID mouse xenografted with human HT-29 cells at 0.37 MBq/mouse, iv measured at 24 hrs using 177Lu labelled compound by gamma counter analysis; format: ADME, organism-based; settings: in vivo; summary of the method: as §3
# [10] = Drug uptake in pancreas of SCID mouse xenografted with human HT-29 cells at 0.37 MBq/mouse, iv measured at 4 hrs using 177Lu labelled compound by gamma counter analysis; format: ADME, organism-based; settings: in vivo; summary of the method: as §3
# [11] = Drug uptake in kidney of SCID mouse xenografted with human HT-29 cells at 0.37 MBq/mouse, iv measured at 4 hrs using 177Lu labelled compound by gamma counter analysis; format: ADME, organism-based; settings: in vivo; summary of the method: as §3
# [12] = Drug excretion in SCID mouse xenografted with human HT-29 cells at 0.37 MBq/mouse, iv measured at 4 hrs using 177Lu labelled compound by gamma counter analysis; format: ADME, organism-based; settings: in vivo; summary of the method: as §2
# [13] = Drug uptake in liver of SCID mouse xenografted with human HT-29 cells at 0.37 MBq/mouse, iv measured at 4 hrs using 177Lu labelled compound by gamma counter analysis; format: ADME, organism-based; settings: in vivo; summary of the method: as §3
# [14] = Drug uptake in small intestine of SCID mouse xenografted with human HT-29 cells at 0.37 MBq/mouse, iv measured at 72 hrs using 177Lu labelled compound by gamma counter analysis; format: ADME, organism-based; settings: in vivo; summary of the method: as §3
# [15] = Drug uptake in heart of SCID mouse xenografted with human HT-29 cells at 0.37 MBq/mouse, iv measured at 24 hrs using 177Lu labelled compound by gamma counter analysis; format: ADME, organism-based; settings: in vivo; summary of the method: as §3
# [16] = Octanol-PBS buffer distribution coefficient, log D of 177Lu labelled compound at pH 7.4 by radiometric analysis; format: physicochemical
# Summary of the method: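 177Lu conjugate partitioned between 1-octanol and PBS pH 7.4. 100 μL aliquots from each layer were gamma counted, and LogD7.4 was calculated from the counts.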
# [17] = Drug uptake in membrane of human HT-29 cells measured after 240 mins using 177Lu labelled compound by gamma counter method relative to control; format: ADME, cell-based; settings: ht-29, 4 h
# Summary of the method: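 HT-29 cells (~1 × 10^6 in 1 mL medium) were incubated with 177Lu-conjugate (100,000 cpm) at 37 °C and sampled at 15–240 min. After medium washes, surface-bound activity was stripped with pH 2.8 glycine-HCl/NaCl buffer, and the internalized fraction was taken from the 1% SDS lysate. Fractions were gamma-counted as % of total added activity; mean ± SD, n = 3.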
# [18] = 1-Octanol-PBS buffer distribution coefficient, log D of natEu labelled compound at pH 7.4 by time resolved fluorescence analysis; format: physicochemical
# Summary of the method: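 natEu-labelled conjugate (300 μg) in 0.2 mL PBS pH 7.4 partitioned against 0.2 mL 1-octanol; 100 μL aliquots from each layer dried under vacuum and taken up in water. Time-resolved fluorescence read at 590 nm with 380 nm excitation, and LogD7.4 calculated from the two layers.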
# [19] = target: Cathepsin B (Homo sapiens, UniProt P07858); test: Binding affinity to human liver cathepsin B assessed as protein-conjugate adduct formation incubated for 30 mins using 177Lu labelled compound by SDS-PAGE analysis
# Summary of the method: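 Purified human liver CatB or CatL (3 nM) in 50 mM sodium acetate/1 mM EDTA pH 5.0 incubated 30 min with 177Lu conjugate (500,000 cpm) in Tris/MgCl2/DTT buffer pH 5.5, alone or with E-64 (10 μM) or N1 (20 μM). Mixtures heated 85 °C 2 min, run on 16% tris-glycine gel at 110 V for 90 min, and read by phosphor autoradiography.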
# [20] = Ratio of drug uptake in SCID mouse xenograted with human HT-29 cells assessed as tumour retention to drug uptake in kidney of SCID mouse xenografted with human HT-29 cells measured after 72 hrs using 177Lu labelled compound; format: ADME, tissue-based, Tumor/Kidney; summary of the method: as §1
# [21] = Ratio of drug uptake in SCID mouse xenograted with human HT-29 cells assessed as tumour retention to drug uptake in lung of SCID mouse xenografted with human HT-29 cells measured after 24 hrs using 177Lu labelled compound; format: ADME, tissue-based, Tumor/Lung; summary of the method: as §1
# [22] = Ratio of drug uptake in SCID mouse xenograted with human HT-29 cells assessed as tumour retention to drug uptake in muscle of SCID mouse xenografted with human HT-29 cells measured after 4 hrs using 177Lu labelled compound; format: ADME, tissue-based, Tumor/Muscle; summary of the method: as §1
Drug uptake [1] [% ID/g],Drug uptake [2] [% ID/g],Drug uptake [3] [% ID/g],Drug uptake [4] [% ID/g],Drug uptake [5] [% ID/g],Drug uptake [6] [% ID/g],Drug uptake [7] [% ID/g],Drug uptake [8] [% ID/g],Drug uptake [9] [% ID/g],Drug uptake [10] [% ID/g],Drug uptake [11] [% ID/g],Drug excretion [12] [%ID],Drug uptake [13] [% ID/g],Drug uptake [14] [% ID/g],Drug uptake [15] [% ID/g],logD [16],Drug uptake [17],logD [18],Activity [19],Ratio [20],Structure (SMILES),other results
0.9,5.1,0.27,0.01,0.83,1.6,0.11,0.12,55,0.84,64,36.6,9.2,3.2,0.6,,,,,,Cc1cc(O)cc(C)c1C[C@H](NC(=O)[C@@H]1CCCN1C(=O)[C@H](CCCNC(=N)N)NC(=O)[C@H](CCCNC(=N)N)N(C)C(=O)[C@@H]1CCCN1C(=O)[C@H](CCCCN)NC(=O)[C@@H](CO)NC(=O)[C@@H](CO)NC(=O)[C@@H](CO)NC(=O)[C@H](Cc1cn(CC(=O)N[C@H](CO)C(=O)N[C@H](CO)C(=O)N[C@H](CO)C(=O)NCC(=O)NCCCC[C@H](NC(=O)[C@H](Cc2ccccc2)NC(=O)OCc2ccccc2)C(=O)NCCc2ccccc2)nn1)NC(=O)CN1CCN(CC(=O)O)CCN(CC(=O)O)CCN(CC(=O)O)CC1)C(=O)N[C@H](C(=O)N[C@@H](CC(C)C)C(=O)O)C(C)(C)C,
0.15,4.4,,0.01,0.01,0.27,0.02,0.01,39,0.12,57,75,0.42,1.07,0.01,-3.51,Not Active,-3.71,inactive,,Cc1cc(O)cc(C)c1C[C@H](NC(=O)[C@@H]1CCCN1C(=O)[C@H](CCCNC(=N)N)NC(=O)[C@H](CCCNC(=N)N)N(C)C(=O)[C@@H]1CCCN1C(=O)[C@H](CCCCN)NC(=O)[C@@H](CO)NC(=O)[C@@H](CO)NC(=O)[C@@H](CO)NC(=O)[C@H](Cc1cn(CCNC(=O)[C@H](CCCNC(=N)N)NC(=O)[C@H](CC(C)C)NC(=O)CCC(=O)O)nn1)NC(=O)CN1CCN(CC(=O)O)CCN(CC(=O)O)CCN(CC(=O)O)CC1)C(=O)N[C@H](C(=O)N[C@@H](CC(C)C)C(=O)O)C(C)(C)C,
0.33,6.2,0.04,0.02,0.02,0.34,0.01,0.03,80,0.19,67,70,0.78,2.3,0.08,-3.78,Not Active,-3.69,Active,0.09,Cc1cc(O)cc(C)c1C[C@H](NC(=O)[C@@H]1CCCN1C(=O)[C@H](CCCNC(=N)N)NC(=O)[C@H](CCCNC(=N)N)N(C)C(=O)[C@@H]1CCCN1C(=O)[C@H](CCCCN)NC(=O)[C@@H](CO)NC(=O)[C@@H](CO)NC(=O)[C@@H](CO)NC(=O)[C@H](Cc1cn(CCNC(=O)[C@H](CCCNC(=N)N)NC(=O)[C@H](CC(C)C)NC(=O)C2OC2C(=O)O)nn1)NC(=O)CN1CCN(CC(=O)O)CCN(CC(=O)O)CCN(CC(=O)O)CC1)C(=O)N[C@H](C(=O)N[C@@H](CC(C)C)C(=O)O)C(C)(C)C (stereo partly specified),Ratio [21]: 15; Ratio [22]: 94
0.9,10,0.4,0.02,1.22,1.7,0.09,0.15,62,0.89,58.2,16.6,38.6,4.3,0.9,-1.95,2%,-2.1,,0.09,Cc1cc(C)c(C(=O)OCC(=O)[C@H](CCCCNC(=O)CNC(=O)[C@@H](CO)NC(=O)[C@@H](CO)NC(=O)[C@@H](CO)NC(=O)Cn2cc(C[C@H](NC(=O)CN3CCN(CC(=O)O)CCN(CC(=O)O)CCN(CC(=O)O)CC3)C(=O)N[C@H](CO)C(=O)N[C@H](CO)C(=O)N[C@H](CO)C(=O)N[C@@H](CCCCN)C(=O)N3CCC[C@H]3C(=O)N(C)[C@@H](CCCNC(=N)N)C(=O)N[C@@H](CCCNC(=N)N)C(=O)N3CCC[C@H]3C(=O)N[C@@H](Cc3c(C)cc(O)cc3C)C(=O)N[C@H](C(=O)N[C@@H](CC(C)C)C(=O)O)C(C)(C)C)nn2)NC(=O)[C@H](Cc2ccccc2)NC(=O)OCc2ccccc2)c(C)c1,Ratio [21]: 2.2; Ratio [22]: 15

# Reference: ChEMBL document CHEMBL4350999, “Enhanced tumor retention of NTSR1-targeted agents by employing a hydrophilic cysteine cathepsin inhibitor” (Eur J Med Chem, 2019)
